Results on 28 compounds are retold here after ChEMBL document CHEMBL1131295, “Design of peptidomimetics that inhibit the association of phosphatidylinositol 3-kinase with platelet-derived growth factor-beta receptor and possess cellular activity” (J Med Chem, 1998).

Where a SMILES comes first, the peptide text is derived from it. [ ]: non-standard residue; d: D form. F2Pmp = N[C@@H](Cc1ccc(C(F)(F)P(=O)(O)O)cc1)C(=O)O; Pmp = N[C@@H](Cc1ccc(CP(=O)(O)O)cc1)C(=O)O; pY = N[C@@H](Cc1ccc(OP(=O)(O)O)cc1)C(=O)O; Nle = CCCC[C@H](N)C(=O)O Bounds are passed on as bounds.

Proto-oncogene tyrosine-protein kinase Src, sequence (P12931 2-536 limits assumed): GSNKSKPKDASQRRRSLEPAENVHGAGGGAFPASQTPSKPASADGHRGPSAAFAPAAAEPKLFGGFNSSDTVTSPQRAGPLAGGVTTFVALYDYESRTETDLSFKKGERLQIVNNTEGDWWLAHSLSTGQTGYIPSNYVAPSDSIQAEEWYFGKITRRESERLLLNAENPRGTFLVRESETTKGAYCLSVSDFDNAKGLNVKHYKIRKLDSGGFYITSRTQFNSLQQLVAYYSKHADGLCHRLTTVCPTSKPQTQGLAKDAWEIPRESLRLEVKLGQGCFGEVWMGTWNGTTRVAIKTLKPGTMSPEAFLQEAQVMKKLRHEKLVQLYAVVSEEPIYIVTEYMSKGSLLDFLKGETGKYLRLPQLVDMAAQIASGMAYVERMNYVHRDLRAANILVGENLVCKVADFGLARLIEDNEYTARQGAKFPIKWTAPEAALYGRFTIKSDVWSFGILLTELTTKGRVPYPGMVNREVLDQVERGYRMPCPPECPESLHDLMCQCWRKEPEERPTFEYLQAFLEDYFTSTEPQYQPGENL

The first assay addresses Proto-oncogene tyrosine-protein kinase Src (Homo sapiens, UniProt P12931). As to the kind of experiment: Affinity for SH2 domain of src in Sf9 insect cells.
Conditions: not given
On to `CSCC[C@H](NC(=O)[C@@H]1CCCN1C(=O)[C@@H](NC(=O)[C@H](Cc1ccc(OP(=O)(O)O)cc1)NC(C)=O)C(C)C)C(=O)N[C@@H](CC(C)C)C(=O)O` (Ac-[pY]VPML-OH), for which the half-inhibitory concentration (IC50) – broadly, the midpoint of a concentration-inhibition curve – was found to be 5.9 µM.
Same read-out and setting: with `CSCC[C@H](NC(=O)[C@@H]1CCCN1C(=O)[C@@H](NC(=O)[C@@H](N)Cc1ccc(OP(=O)(O)O)cc1)C(C)C)C(=O)N[C@@H](CC(C)C)C(=O)O` (H-[pY]VPML-OH) the figure was 12.7 µM; with `CCCC[C@H](NC(=O)[C@@H]1CCCN1C(=O)[C@@H](NC(=O)[C@@H](N)Cc1ccc(OP(=O)(O)O)cc1)C(C)C)C(=O)N[C@@H](CC(C)C)C(=O)O` (H-[pY]VP[Nle]L-OH), > 10 µM.

The target of a further assay is Tyrosine-protein kinase ABL1 (Homo sapiens) (UniProt P00519). As to the kind of experiment: Affinity for SH2 domain of abl expressed in Sf9 insect cells. The conditions noted are these: concentration not given here.
Tyrosine-protein kinase ABL1 (Homo sapiens), sequence (P00519 whole entry, the tested form may be a part): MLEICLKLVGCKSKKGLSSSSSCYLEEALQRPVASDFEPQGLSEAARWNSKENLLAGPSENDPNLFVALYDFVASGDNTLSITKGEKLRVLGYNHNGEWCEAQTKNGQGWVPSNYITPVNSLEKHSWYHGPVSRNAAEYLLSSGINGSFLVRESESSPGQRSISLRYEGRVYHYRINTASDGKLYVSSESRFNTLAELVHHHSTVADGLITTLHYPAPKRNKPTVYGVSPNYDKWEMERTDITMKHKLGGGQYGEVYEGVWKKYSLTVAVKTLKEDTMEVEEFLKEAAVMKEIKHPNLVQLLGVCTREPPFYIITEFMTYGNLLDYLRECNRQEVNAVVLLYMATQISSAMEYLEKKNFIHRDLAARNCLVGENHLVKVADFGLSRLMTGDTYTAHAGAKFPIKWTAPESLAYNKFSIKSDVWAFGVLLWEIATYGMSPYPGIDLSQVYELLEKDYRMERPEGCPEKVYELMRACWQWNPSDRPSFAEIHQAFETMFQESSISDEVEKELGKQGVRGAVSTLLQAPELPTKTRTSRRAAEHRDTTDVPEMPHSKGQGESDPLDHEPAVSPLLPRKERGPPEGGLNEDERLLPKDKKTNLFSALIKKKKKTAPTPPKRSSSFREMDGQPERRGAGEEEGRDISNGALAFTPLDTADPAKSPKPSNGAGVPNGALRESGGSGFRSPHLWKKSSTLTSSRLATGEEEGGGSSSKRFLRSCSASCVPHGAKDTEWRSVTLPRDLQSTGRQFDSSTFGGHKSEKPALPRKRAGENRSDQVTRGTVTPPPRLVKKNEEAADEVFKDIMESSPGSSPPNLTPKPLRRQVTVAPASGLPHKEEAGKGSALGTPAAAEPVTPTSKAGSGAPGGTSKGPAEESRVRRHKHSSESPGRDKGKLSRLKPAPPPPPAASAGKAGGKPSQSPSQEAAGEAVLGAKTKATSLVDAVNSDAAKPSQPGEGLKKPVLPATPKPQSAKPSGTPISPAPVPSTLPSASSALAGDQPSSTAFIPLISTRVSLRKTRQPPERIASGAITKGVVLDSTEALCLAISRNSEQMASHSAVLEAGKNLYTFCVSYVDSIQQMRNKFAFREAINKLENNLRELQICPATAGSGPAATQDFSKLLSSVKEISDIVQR
Consider `CSCC[C@H](NC(=O)[C@@H]1CCCN1C(=O)[C@@H](NC(=O)[C@@H](N)Cc1ccc(OP(=O)(O)O)cc1)C(C)C)C(=O)N[C@@H](CC(C)C)C(=O)O` (H-[pY]VPML-OH), for which the inhibition (commonly the relative decrease from the control value, in per cent) came to 60%.

Tested on in another assay: not listed separately
As to the kind of experiment: Binding affinity against p85 C-terminal SH2 domain to platelet-derived growth factor receptor beta using [35S]GST as radioligand.
Conditions: not given
In a few lines: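 Recombinant [35S]-labelled GST-p85 C-terminal SH2 fusion (E. coli, IPTG 1 mM, trans-35S label) binding to bead-bound Sf9-expressed PDGF-β receptor tyrosine kinase domain, prephosphorylated with 1 mM ATP, 10 mM MnCl2, 5 mM MgCl2.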
On to `CSCC[C@H](NC(=O)[C@@H]1CCCN1C(=O)[C@@H](NC(=O)[C@H](Cc1ccc(OP(=O)(O)O)cc1)NC(C)=O)C(C)C)C(=O)N[C@@H](CC(C)C)C(=O)O` (Ac-[pY]VPML-OH), for which the 50% inhibitory concentration (IC50) was found to be 180 nM.
In the case of `CSCC[C@H](NC(=O)[C@H](CC(=O)O)NC(=O)[C@H](CCSC)NC(=O)[C@@H](N)Cc1ccc(OP(=O)(O)O)cc1)C(=O)N[C@@H](CO)C(=O)O` (H-[pY]MDMS-OH), the IC50 came out at 520 nM.
Take `CC(=O)N[C@@H](Cc1ccc(OP(=O)(O)O)cc1)C(=O)N[C@H](C(=O)N[C@@H](C)C(=O)NCCc1ccccc1)C(C)C`: the half-maximal inhibitory concentration (IC50) was > 100000 nM.
The compound `CC(=O)N[C@@H](Cc1ccc(OP(=O)(O)O)cc1)C(=O)N[C@H](C(=O)N[C@H](C)C(=O)NCCC1CCCCC1)C(C)C` came in with an IC50 of 19000 nM.
The same measure, in the same setting: the figure for `CCCCCNC(=O)C(C)NC(=O)[C@@H](NC(=O)[C@H](Cc1ccc(OP(=O)(O)O)cc1)NC(C)=O)C(C)C` (single isomer, unassigned) is 4560 nM; for `CCCCCCN(CCCCCC)C(=O)[C@@H](C)NC(=O)[C@@H](NC(=O)[C@H](Cc1ccc(OP(=O)(O)O)cc1)NC(C)=O)C(C)C` it is 76 nM; for `CCCCCN(CCCCC)C(=O)[C@@H](C)NC(=O)[C@@H](NC(=O)[C@H](Cc1ccc(OP(=O)(O)O)cc1)NC(C)=O)C(C)C` it is 220 nM.
Consider `CCCCCCN(CCCCCC)C(=O)[C@H](C)NC(=O)[C@@H](NC(=O)[C@H](Cc1ccc(OP(=O)(O)O)cc1)NC(C)=O)C(C)C`, for which the IC50 is 2500 nM.
Same read-out and setting: with `CSCC[C@H](NC(=O)[C@@H]1CCCN1C(=O)[C@@H](NC(=O)[C@@H](N)Cc1ccc(CP(=O)(O)O)cc1)C(C)C)C(=O)N[C@@H](CC(C)C)C(=O)O` (H-[Pmp]VPML-OH) the figure was 8700 nM; with `CCCCCNC(=O)[C@H](C)NC(=O)[C@@H](NC(=O)[C@H](Cc1ccc(OP(=O)(O)O)cc1)NC(C)=O)C(C)C`, 16100 nM; with `CCCCN(CCCC)C(=O)[C@@H](C)NC(=O)[C@@H](NC(=O)[C@H](Cc1ccc(OP(=O)(O)O)cc1)NC(C)=O)C(C)C`, 478 nM.
Take `CSCC[C@H](NC(=O)[C@@H]1CCCN1C(=O)[C@@H](NC(=O)[C@@H](N)Cc1ccc(C(F)(F)P(=O)(O)O)cc1)C(C)C)C(=O)N[C@@H](CC(C)C)C(=O)O` (H-[F2Pmp]VPML-OH): the concentration for half-maximal inhibition (IC50) was 945 nM.
Still for that read-out and setting: the figure for `CSCC[C@H](NC(=O)[C@@H]1CCCN1C(=O)[C@@H](NC(=O)[C@@H](N)Cc1ccc(OP(=O)(O)O)cc1)C(C)C)C(=O)N[C@@H](CC(C)C)C(N)=O` (H-[pY]VPML-NH2) is 400 nM; for `CSCC[C@H](NC(=O)[C@@H]1CCCN1C(=O)[C@@H](NC(=O)[C@@H](N)Cc1ccc(OP(=O)(O)O)cc1)C(C)C)C(=O)N[C@@H](CC(C)C)C(=O)O` (H-[pY]VPML-OH) it is 445 nM.
Same read-out and setting: with `CCCCN(CC(N)=O)C(=O)[C@@H](C)NC(=O)[C@@H](NC(=O)[C@H](Cc1ccc(OP(=O)(O)O)cc1)NC(C)=O)C(C)C` the figure was 2500 nM.
With `CSCC[C@H](NC(=O)[C@@H]1CCCN1C(=O)[C@@H](NC(=O)[C@H](Cc1ccc(C(F)(F)P(=O)(O)O)cc1)NC(C)=O)C(C)C)C(N)=O` (Ac-[F2Pmp]VPM-NH2), the IC50 is 1450 nM.
Consider `CCCCN(CCCC)C(=O)[C@H](C)NC(=O)[C@@H](NC(=O)[C@H](Cc1ccc(OP(=O)(O)O)cc1)NC(C)=O)C(C)C`, for which the IC50 was 5700 nM. Against the preceding compound, the IC50 is about 3.9-fold higher.
Same read-out and setting: with `CSCC[C@H](NC(=O)[C@@H]1CCCN1C(=O)[C@@H](NC(=O)[C@@H](N)Cc1ccc(OP(=O)(O)O)cc1)C(C)C)C(=O)O` (H-[pY]VPM-OH) the figure was 6850 nM.
Compound `CSCC[C@H](NC(=O)[C@@H]1CCCN1C(=O)[C@@H](NC(=O)[C@H](Cc1ccc(OP(=O)(O)O)cc1)NC(C)=O)C(C)C)C(=O)N[C@@H](CC(C)C)C(N)=O` (Ac-[pY]VPML-NH2) came in with an IC50 of 160 nM.
Still for that read-out and setting: the figure for `CSCC[C@H](NC(=O)[C@@H]1CCCN1C(=O)[C@@H](NC(=O)[C@@H](N)Cc1ccc(OP(=O)(O)O)cc1)C(C)C)C(N)=O` (H-[pY]VPM-NH2) is 485 nM; for `CCCCCN(CCCCC)C(=O)[C@H](C)NC(=O)[C@@H](NC(=O)[C@H](Cc1ccc(OP(=O)(O)O)cc1)NC(C)=O)C(C)C` it is 3320 nM.
Turning to `CC(=O)N[C@@H](Cc1ccc(OP(=O)(O)O)cc1)C(=O)N[C@H](C(=O)N[C@H](C)C(=O)NCCc1ccccc1)C(C)C`, the IC50 stood at 37600 nM.
Same read-out and setting: with `CCCC[C@H](NC(=O)[C@@H]1CCCN1C(=O)[C@@H](NC(=O)[C@@H](N)Cc1ccc(OP(=O)(O)O)cc1)C(C)C)C(=O)N[C@@H](CC(C)C)C(=O)O` (H-[pY]VP[Nle]L-OH) the figure was 1360 nM; with `CC(=O)N[C@@H](Cc1ccc(OP(=O)(O)O)cc1)C(=O)N[C@H](C(=O)N[C@@H](C)C(=O)NCCC1CCCCC1)C(C)C`, > 100000 nM.
The compound `CCCCCN(CCCCC)C(=O)[C@H](C)NC(=O)[C@@H](NC(=O)[C@H](Cc1ccc(C(F)(F)P(=O)(O)O)cc1)NC(C)=O)C(C)C` displayed an IC50 of 372 nM.
`CCCCCCCCN(CCCCCCCC)C(=O)[C@H](C)NC(=O)[C@@H](NC(=O)[C@H](Cc1ccc(OP(=O)(O)O)cc1)NC(C)=O)C(C)C`: the concentration for half-maximal inhibition (IC50) was found to be 3470 nM.
With `CCCCCCN(CCCCCC)C(=O)[C@H](C)NC(=O)[C@@H](NC(=O)[C@H](Cc1ccc(C(F)(F)P(=O)(O)O)cc1)NC(C)=O)C(C)C`, the IC50 was 446 nM.
Still for that read-out and setting: with `CSCC[C@H](NC(=O)[C@@H]1CCCN1C(=O)[C@@H](NC(=O)[C@H](Cc1ccc(OP(=O)(O)O)cc1)NC(C)=O)C(C)C)C(N)=O` (Ac-[pY]VPM-NH2) the figure was 264 nM.
